The series can be described thus: MTT cell toxicity assay. Conditions: human, HeLa cells. Type of series: cell-based. The procedure, abridged: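 HeLa cells grown in DMEM with 10% heat-inactivated FBS and 1% penicillin/streptomycin, 5% CO2, 37 °C. Exponentially growing cells were seeded at 2–6 × 10^3 per well and left 24 h, then exposed to graded test compound concentrations for 48 h. MTT (5 mg/mL stock) was added for 2–4 h at 37 °C. Formazan was dissolved in DMSO and read at 492 nm. Mean ± SD, n = 3.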
In general terms: Tetrazolium dyes change colour on reduction, which living cells bring about.

This passage reports IC50 results from publication PMC7606109 (Acta Pharmaceutica Sinica. B, 2020).

The term IC50 denotes the concentration that gives 50% inhibition.

As for `NS(=O)(=O)NCCNc1nonc1C(=NO)Nc1ccc(F)c(Br)c1` [Epa, Epacadostat], the IC50 at 48 h was over 40 µM.
